Test results published in paper PMC9079887 (RSC Advances, 2018).

Columns and labels:
[1] = molecular target: T1, Cathepsin K (Homo sapiens, UniProt P43235); test: Cathepsin activity assay, z-Phe-Arg-AMC substrate, cathepsin K; format: biochemical; details: read-out: IC50 Cathepsin K, pH 5.5, tested under 10 μM
T1 sequence (P43235 115-329): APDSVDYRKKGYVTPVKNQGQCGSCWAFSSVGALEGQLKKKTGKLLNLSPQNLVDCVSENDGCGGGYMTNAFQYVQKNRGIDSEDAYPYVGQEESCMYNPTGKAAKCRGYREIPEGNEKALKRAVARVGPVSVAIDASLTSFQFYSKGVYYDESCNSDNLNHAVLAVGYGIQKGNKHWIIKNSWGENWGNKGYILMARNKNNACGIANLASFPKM
Method in brief: (§1)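 Cathepsin activity was read fluorimetrically on a microplate reader with z-Phe-Arg-AMC as substrate. Activity data were fitted to a linearized curve, and IC50 was read from that curve.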

[2] = molecular target: Cathepsin L (Homo sapiens, UniProt P07711); test: Cathepsin activity assay, z-Phe-Arg-AMC substrate, cathepsin L; format: biochemical; details: read-out: IC50 Cathepsin L, pH 5.5, tested under 10 μM
Chain of Cathepsin L (P07711 114-333, species assumed): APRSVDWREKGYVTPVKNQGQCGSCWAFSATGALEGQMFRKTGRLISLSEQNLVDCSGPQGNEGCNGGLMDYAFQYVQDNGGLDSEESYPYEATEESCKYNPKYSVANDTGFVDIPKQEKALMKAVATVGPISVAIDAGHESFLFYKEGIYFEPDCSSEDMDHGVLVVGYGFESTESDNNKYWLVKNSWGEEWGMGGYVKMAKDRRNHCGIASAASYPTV
Method in brief: as §1

[3] = tested on: pro-MMP-2; details: <50 μmol L^−1; cited from earlier work
[4] = tested on: activated form of MMP-2; details: <50 μmol L^−1; cited from earlier work

Row | SMILES | IC50 [1] | IC50 [2] | effect on activity and expression of pro-MMP-2 [3] | effect on the activated form of MMP-2 [4]
1 | [Cl][Yb]([Cl])[Cl] [YbCl3·6H2O] | > 10 µM | > 10 µM | – | –
2 | O.O.O.O.O.O.O.[Cl-].[Cl-].[Cl-].[La+3] [LaCl3·7H2O] | – | – | inhibits the activity and expression of pro-MMP-2 | does not suppress the activated form of MMP-2
3 | [Cl][Eu]([Cl])[Cl] [EuCl3·6H2O] | > 10 µM | > 10 µM | – | –

Now from value to molecule, other results behind:

Row | IC50 [1] | IC50 [2] | SMILES | effect on activity and expression of pro-MMP-2 [3] | effect on the activated form of MMP-2 [4]
4 | > 10 µM | > 10 µM | [Cl-].[Cl-].[Cl-].[Gd+3] [GdCl36H2O] | – | –
5 | > 10 µM | > 10 µM | [Cl-].[Cl-].[Cl-].[Tb+3] [TbCl3·6H2O] | – | –
6 | > 10 µM | > 10 µM | [Cl-].[Cl-].[Cl-].[La+3] [LaCl3·7H2O] | – | –
